Drawing on ChEMBL document CHEMBL3871278, “Isolation of Coralmycins A and B, Potent Anti-Gram Negative Compounds from the Myxobacteria Corallococcus coralloides M23” (J Nat Prod, 2016), this text covers MIC, Activity and GI50 for 5 compounds.

The subject of one series is Streptococcus pneumoniae. The series is described as follows: Antibacterial activity against Streptococcus pneumoniae KCTC 5412 after 24 hrs by broth microdilution method. The format is functional. The conditions noted are these: KCTC 5412, 24 h. Summed up:
(§1)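 Broth microdilution with triplicate serial 2-fold dilutions; inoculum 10^5 cells/mL at 0.2 mL/well. Strains were grown to mid-log phase and diluted 1000-fold. Media: Mueller-Hinton broth for most strains, nutrient broth for A. baumannii, Todd-Hewitt for S. pneumoniae. DMSO was at most 0.05% final. After 24 h at 37 °C, MIC = lowest concentration completely inhibiting growth, read by A650.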
Background: In broth dilution the organism is exposed to a series of concentrations in liquid medium.

The test system of series [1] is Escherichia coli. The series is described as follows: Antibacterial activity against Escherichia coli CCARM 1356 after 24 hrs by broth microdilution method. It is filed as functional. To be noted: CCARM 1356, 24 h. Summed up:
as §1

Series [2] deals with Staphylococcus aureus. The series is described as follows: Antibacterial activity against quinolone-resistant Staphylococcus aureus CCARM 3519 after 24 hrs by broth microdilution method. The format is functional. To be noted: CCARM 3519, 24 h. An outline of the steps: (§2)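 Strains grown to mid-log phase in Mueller-Hinton broth, diluted 1000-fold; 10^5 cells/mL in Mueller-Hinton broth exposed to serial 2-fold dilutions of compound from DMSO stocks (final DMSO ≤0.05%; 0.05% DMSO vehicle control; ciprofloxacin comparator). Incubated 24 h at 37 °C; growth read by absorbance at 650 nm. MIC = lowest concentration completely inhibiting growth, in triplicate.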

Series [3] deals with Escherichia coli. The series is described as follows: Antibacterial activity against Escherichia coli KCTC 1682 after 24 hrs by broth microdilution method. The format is functional. To be noted: KCTC 1682, 24 h. An outline of the steps: as §1
For another series, the system named is Acinetobacter baumannii. The series is described as follows: Antibacterial activity against Acinetobacter baumannii KCTC 2508 after 24 hrs by broth microdilution method. The format is functional. The conditions noted are these: KCTC 2508, 24 h. Summed up: as §1
The subject of series [4] is Staphylococcus aureus. Kind of series: Antibacterial activity against methicillin-resistant Staphylococcus aureus CCARM 3506 after 24 hrs by broth microdilution method. It is filed as functional. The conditions noted are these: CCARM 3506, 24 h. An outline of the steps: as §2
For a further series, the system named is Pseudomonas aeruginosa. The series is described as follows: Antibacterial activity against Pseudomonas aeruginosa KCTC 2004 after 24 hrs by broth microdilution method. It is filed as functional. To be noted: KCTC 2004, 24 h. Summed up:
as §1

The next series concerns Klebsiella pneumoniae. The series is described as follows: Antibacterial activity against Klebsiella pneumoniae KCTC 22057 after 24 hrs by broth microdilution method. It is filed as functional. The conditions noted are these: KCTC 22057, 24 h. An outline of the steps:
as §1

The subject of series [5] is Staphylococcus aureus. Kind of series: Antibacterial activity against quinolone-resistant Staphylococcus aureus CCARM 3505 after 24 hrs by broth microdilution method. It is filed as functional. The conditions noted are these: CCARM 3505, 24 h. An outline of the steps: as §2
The next series concerns Enterococcus faecalis. The series is described as follows: Antibacterial activity against Enterococcus faecalis KCTC 5191 after 24 hrs by broth microdilution method. It is filed as functional. To be noted: KCTC 5191, 24 h. Summed up:
as §1

Series [6] relates to Staphylococcus aureus. The series is described as follows: Antibacterial activity against Staphylococcus aureus RN4220 after 24 hrs by broth microdilution method. The format is functional. To be noted: RN4220, 24 h. An outline of the steps: as §1
The test system of series [7] is Staphylococcus aureus. The series is described as follows: Antibacterial activity against methicillin-resistant Staphylococcus aureus CCARM 3167 after 24 hrs by broth microdilution method. It is filed as functional. To be noted: CCARM 3167, 24 h. Summed up: as §2
Series [8] in a line: Cytotoxicity against human MCF10A cells assessed as cell growth inhibition at 50 ug/ml after 48 hrs by SRB assay. The format is toxicity, cell-based. To be noted: mcf-10a. An outline of the steps: (§3)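 Single-concentration test at 50 μg/mL for 48 h. HepG2, MRC-9 or MCF10A cells (under passage 20) were grown in RPMI 1640 with 10% newborn calf serum and seeded at 1 × 10^4 cells/well one day before treatment. Growth inhibition was read by sulforhodamine B assay.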
In general terms: Sulforhodamine B stains cellular protein and so reports cell mass.

Series [9] can be described thus: Cytotoxicity against human MRC9 cells assessed as cell growth inhibition at 50 ug/ml after 48 hrs by SRB assay. It is filed as toxicity, cell-based. To be noted: mrc9, 48 h. An outline of the steps:
as §3

The nature of series [10]: Cytotoxicity against human HepG2 cells assessed as cell growth inhibition at 50 ug/ml after 48 hrs by SRB assay. The format is toxicity, cell-based. To be noted: hepg2, 48 h. An outline of the steps:
as §3

Series [11] in a line: Cytotoxicity against human HepG2 cells assessed as cell growth inhibition after 48 hrs by SRB assay. The format is toxicity, cell-based. Summed up:
(§4)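 HepG2, MRC-9 or MCF10A cells (under passage 20) were grown in RPMI 1640 with 10% newborn calf serum and seeded at 1 × 10^4 cells/well one day before treatment. Compounds were applied at various concentrations for 48 h. Viability was measured by sulforhodamine B staining, and GI50 was calculated from the dose-response.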

Series [12] is described as follows: Cytotoxicity against human MRC9 cells assessed as cell growth inhibition after 48 hrs by SRB assay. It is filed as toxicity, cell-based. An outline of the steps: as §4
A short description of series [13]: Cytotoxicity against human MCF10A cells assessed as cell growth inhibition after 48 hrs by SRB assay. The format is toxicity, cell-based, MCF-10A. Summed up: as §4

SMILES strings stand for the structures. Converted amounts (≈) assume the structure as drawn. Counter-ions that a name gives are not always drawn.

The MIC is the least concentration at which growth counts as inhibited. High values mean weaker potency, low ones greater potency. As usually defined, the GI50 is the concentration giving 50% growth inhibition.

Take `CO[C@@H](C(N)=O)[C@H](NC(=O)c1ccc(NC(=O)c2ccc([N+](=O)[O-])cc2)cc1)C(=O)Nc1ccc(C(=O)Nc2ccc(C(=O)Nc3ccc(C(=O)O)c(O)c3OC(C)C)c(O)c2OC(C)C)cc1`: the MIC in the series on Streptococcus pneumoniae was found to be 0.25 µg/mL (≈ 0.267 µM); against Escherichia coli [1], 0.125 µg/mL (≈ 0.134 µM); with Staphylococcus aureus [2] it was 0.25 µg/mL (≈ 0.267 µM); against Escherichia coli [3], 0.125 µg/mL (≈ 0.134 µM); with Acinetobacter baumannii it was 0.125 µg/mL (≈ 0.134 µM); against Staphylococcus aureus [4], 0.015 µg/mL (≈ 0.016 µM). The MIC with Pseudomonas aeruginosa was determined as 4 µg/mL (≈ 4.27 µM); in the series on Klebsiella pneumoniae, 2 µg/mL (≈ 2.14 µM); in the series on Staphylococcus aureus [5], 0.125 µg/mL (≈ 0.134 µM); against Enterococcus faecalis, 0.03 µg/mL (≈ 0.0321 µM); against Staphylococcus aureus [6], 0.015 µg/mL (≈ 0.016 µM); against Staphylococcus aureus [7] it was 0.015 µg/mL (≈ 0.016 µM).
As to `CO[C@@H](C(N)=O)[C@H](NC(=O)c1ccc(NC(=O)c2ccc([N+](=O)[O-])cc2)cc1)C(=O)Nc1ccc(C(=O)Nc2ccc(C(=O)Nc3ccc(C(=O)O)cc3OC(C)C)c(O)c2OC(C)C)cc1`, the Activity entry in series [8], in series [9] and in series [10] was “Non-Toxic” in each case. Further, the MIC in the series with Streptococcus pneumoniae worked out at 2 µg/mL (≈ 2.17 µM); in the series on Escherichia coli [1], 1 µg/mL (≈ 1.09 µM); in the series with Staphylococcus aureus [2] it was 2 µg/mL (≈ 2.17 µM); with Escherichia coli [3] it was 0.5 µg/mL (≈ 0.544 µM); with Acinetobacter baumannii, 0.25 µg/mL (≈ 0.272 µM); with Staphylococcus aureus [4] it was 0.125 µg/mL (≈ 0.136 µM). The MIC is 8 µg/mL (≈ 8.7 µM) in the series with Pseudomonas aeruginosa; 8 µg/mL (≈ 8.7 µM) with Klebsiella pneumoniae; 1 µg/mL (≈ 1.09 µM) with Staphylococcus aureus [5]; 0.125 µg/mL (≈ 0.136 µM) in the series on Enterococcus faecalis; 0.063 µg/mL (≈ 0.0685 µM) in the series with Staphylococcus aureus [6]; 0.125 µg/mL (≈ 0.136 µM) with Staphylococcus aureus [7].
As to `CO[C@H](C(=O)O)[C@H](NC(=O)c1ccc(NC(=O)c2ccc([N+](=O)[O-])cc2)cc1)C(=O)Nc1ccc(C(=O)Nc2ccc(C(=O)Nc3ccc(C(=O)O)cc3OC(C)C)c(O)c2OC(C)C)cc1`, the MIC against Streptococcus pneumoniae is > 16 µg/mL; in the series with Escherichia coli [1], 16 µg/mL (≈ 17.4 µM); against Escherichia coli [3], 4 µg/mL (≈ 4.34 µM); with Acinetobacter baumannii, 4 µg/mL (≈ 4.34 µM); in the series with Staphylococcus aureus [4] it was 1 µg/mL (≈ 1.09 µM); against Pseudomonas aeruginosa, > 16 µg/mL. In addition, the MIC with Klebsiella pneumoniae was > 16 µg/mL; against Enterococcus faecalis, 4 µg/mL (≈ 4.34 µM); with Staphylococcus aureus [6] it was 2 µg/mL (≈ 2.17 µM); against Staphylococcus aureus [7], 1 µg/mL (≈ 1.09 µM).
`O=C(O)c1cn(C2CC2)c2cc(N3CCNCC3)c(F)cc2c1=O` [CIPROFLOXACIN]: the MIC was 64 µg/mL (≈ 193 µM) against Escherichia coli [1]; 128 µg/mL (≈ 386 µM) against Staphylococcus aureus [2]; 0.125 µg/mL (≈ 0.377 µM) in the series on Acinetobacter baumannii; 0.06 µg/mL (≈ 0.181 µM) against Pseudomonas aeruginosa; 0.006 µg/mL (≈ 0.0181 µM) in the series with Klebsiella pneumoniae; 128 µg/mL (≈ 386 µM) against Staphylococcus aureus [5]. In addition, the MIC in the series on Enterococcus faecalis was 0.5 µg/mL (≈ 1.51 µM); in the series on Staphylococcus aureus [7], 2 µg/mL (≈ 6.04 µM).
With `COc1cccc2c1C(=O)c1c(O)c3c(c(O)c1C2=O)C[C@@](O)(C(=O)CO)C[C@@H]3O[C@H]1C[C@H](N)[C@H](O)[C@H](C)O1` [DOXORUBICIN HYDROCHLORIDE], the GI50 at 48 h in series [11], in series [12] and in series [13] was 0.04 to 0.08 µg/mL in each case.
